Screening data as filed in PubChem.
In the library only some 4.1% were active in any assay of this set; here they are far more common.
NS3 helicase inh – inhibitors of Hepatitis C virus NS3 helicase. AID 1800. inhibition, % at 10.9 µM. NS3 helicase DNA unwinding, Cy5 molecular beacon fluorescence. 0.56% of 290,000 active;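 active = inhibition above the mean of all tested compounds plus 3 SD, set per campaign, cut at about 35% in these data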
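System: HCV NS3 helicase fragment; control set: DMSO and thioflavine S; technique: Cy5 fluorescence at 0 and 60 min, beacon hairpin quenching; reagent: beacon DNA duplex substrate plus ATP; replicates: singlicate; schedule: 1 h reaction at 25 °C, ATP-initiated; medium: MOPS buffer pH 6.5 with MgCl2, DTT, Tween20, BSA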
MEKK3 PB1 HTS – modulators (inhibitors or enhancers) of MEK5 binding to human MEKK3 PB1 domain. bead-based flow cytometry, Alexa488-MEK5 binding to MEKK3; actives lie on both sides; 0 = blocked by unlabeled MEK5, 100 = vehicle. AID 1529. binding response (% of control), % at 10 µM. 1.4% of 290,000 active. Q99759;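 active = binding response more than 3 SD above or below the average of its plate-row segment, actives on both sides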;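 note: Alexa488 bead fluorescence after subtracting the streptavidin-only scavenger bead signal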
MEKK2 WT-MEK5 – raises or lowers MEK5 binding to wildtype human MEKK2 PB1 domain; Q9Y2U5; bead flow cytometry, Alexa488-MEK5 binding to MEKK2 WT; actives lie on both sides; binding response (% of control), % at 10 µM; 1.1% of 290,000 active; AID 1531; in the data active = binding response below about 67% or above about 130%
T cruzi repl – blocks replication of Trypanosoma cruzi. T. cruzi beta-gal in NIH3T3, luminescence, 90 h. AID 1885. inhibition, % (test concentration not listed). 1.4% of 300,000 active;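 active = mean inhibition across valid replicates above about 55%, limit read from the data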;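 note: signal also drops with host cell toxicity which is not excluded here; higher percent means less beta-gal luminescence so fewer parasites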
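System: Mouse NIH/3T3 fibroblasts infected with β-gal-expressing T. cruzi Tulahuen C4 | Quantity: NIH/3T3 cells, 5,000 per well | Reagent: 5000 reporter trypomastigotes per well | Dosing: Compound pinned at 50 nL/well, DMSO | Schedule: 3 h host attachment, then at least 90 h co-culture | Detection: GalScreen luminescence, 60 min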
DNA FID counter – displaces DNA intercalator in HCV helicase counter-screen. 0.17% of 290,000 active. AID 1845. DNA fluorescent intercalator displacement, fluorescence. inhibition, % at 7.9 µM; in the data active = inhibition above about 37%;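 note: higher means more ethidium bromide displaced from hairpin DNA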
MEKK2 mut-MEK5 – signal of MEK5 binding to mutant human MEKK2 PB1 domain; 0.35% of 290,000 active; AID 1530; bead flow cytometry, Alexa488-MEK5 binding to MEKK2 mutant; percent response, % at 10 µM; in the data active = percent response above about 24%, passing the limit was not always enough
Large screens that a line does not name were inactive; [ ] = dose if it differs, or a comment.

C=CCc1cccc(/C=N/NC(=O)C(C)Nc2cccc(C)c2)c1O (configuration not stated)	T cruzi repl 81
CCC1=C[C@H]2CN(C1)Cc1c([nH]c3ccccc13)[C@@](C(=O)OC)(c1cc3c(cc1OC)N(C)[C@H]1[C@@](O)(C(=O)OC)[C@H](OC(C)=O)[C@]4(CC)C=CCN5CC[C@]31[C@@H]54)C2	MEKK2 WT-MEK5 183.0, MEKK2 mut-MEK5 32.0 (no result: NS3 helicase inh, T cruzi repl, DNA FID counter)
CCn1nc(C)c(CN2CCCC(CO)(Cc3ccccc3)C2)c1C (configuration not stated)	none
Cc1ccc(C)c(C(=O)C(C)OC(=O)CN2C(=O)NC3(CC(C)CC(C)(C)C3)C2=O)c1 (configuration not stated)	none
O=C(CC12CC3CC(CC(C3)C1)C2)N/N=C/c1ccc([N+](=O)[O-])o1	T cruzi repl 55
NNc1nc(-c2ccccc2Cl)nc2sc3c(c12)CCCC3	none
CN1CCC(N(C)CC(=O)Nc2cccc(Oc3ccccc3)c2)CC1	T cruzi repl 62
O=C(/C=C/c1ccccc1)NC1CC2CCC1C2 (configuration not stated)	none
OC(c1cc(-c2ccc(Cl)cc2)nc2ccccc12)C1CCCCN1 (configuration not stated)	MEKK2 WT-MEK5 155.0, MEKK2 mut-MEK5 59.0
Cc1ccc(N=c2c([N+](=O)[O-])nn(-c3ccc4c(c3)OCCO4)n2O)c(Cl)c1	T cruzi repl 75.1
O=C(c1ccc2c3c(cccc13)CC2)C1CCCN(Cc2cccnc2)C1 (configuration not stated)	T cruzi repl 62
CCn1c(SCC(=O)NCc2ccc3c(c2)OCO3)nnc1-c1cccs1	none
NNc1nc(-c2ccccc2)cs1	T cruzi repl 63
OCCN1CCN(Cc2cccc(Oc3ccc(Cl)cc3)c2)CC1	T cruzi repl 60.7
Cc1c(NC(=O)Nc2ccc3c(c2)OCO3)cccc1[N+](=O)[O-]	none
COCCCNC(=O)Cn1c(=O)n(CCCCCC(=O)Nc2ccccc2)c(=O)c2sccc21	none
OC1=C(O)c2nc3cc(F)ccc3nc21	DNA FID counter 38
CCN(CC)C(=O)c1csc(Nc2ccc(C)cc2)n1	none
N#Cc1c(N2CCN(C(=O)c3ccco3)CC2)nc(-c2ccccc2)c2c1CCCC2	T cruzi repl 61
CCCCCCCC[n+]1c(C)n(-c2ccccc2)c2ccc(NC(C)=O)cc21	T cruzi repl 65
O=S(=O)(c1ccccc1)N1CCN(c2nnc(-c3ccccc3)c3ccccc23)CC1	none
CCOC(=O)C1CCN(C(=O)C(CC)c2ccccc2)CC1 (configuration not stated)	none
Cc1nc(N)nc(N)c1CCCc1ccc(Cl)c(Cl)c1	T cruzi repl 62 (no result: NS3 helicase inh, MEKK3 PB1 HTS, MEKK2 WT-MEK5, DNA FID counter, MEKK2 mut-MEK5)
Cn1c(=O)cc(Cl)[nH]c1=O	none
CSc1ccccc1NC(=S)N/N=C/c1cccn1Cc1cccc(C)c1	T cruzi repl 65
CCOC(CNC(=O)C(=O)Nc1cc2c3c(c1)CCC(=O)N3CCC2)OCC	none
N#CCCN(Cc1ccccc1)C(=O)c1nccnc1C(=O)O	none
C=CCc1c(C)nc(-c2ccccc2)nc1N/N=C/c1ccncc1	T cruzi repl 55.2
CC(=O)c1sc(N/N=C\c2c(O)ccc3ccccc23)nc1C	none (no result: NS3 helicase inh, MEKK3 PB1 HTS, MEKK2 WT-MEK5, DNA FID counter, MEKK2 mut-MEK5)
COc1cc2ccccc2cc1C(=O)N(CCN(C)C)c1nc2c(F)cc(F)cc2s1	none
Cc1nc(N2CCC(C)CC2)c2c(C)c(C(=O)Nc3ccc(C(F)(F)F)cc3)sc2n1	T cruzi repl 61
CNC[C@H](CC1CCCCC1)NC[C@H](CO)NCC1(c2ccccc2)CC1	none
COc1cc(/C=C/c2ccc3cccc(O)c3n2)ccc1O	none
Fc1ccccc1Cc1noc(CN2CCN(C/C=C/c3ccccc3)CC2)n1	T cruzi repl 67
